Data: ChEMBL document CHEMBL1136075, “Synthesis of the novel liqustrazine derivatives and Their protective effect on injured vascular endothelial cell damaged by hydrogen peroxide” (2003)
Activity calls are given as the source filed them. The rule behind the calls is not given here.

Assays:
HUVEC [1] = test: Maximum stimulation of proliferation rate of human umbilical vascular endothelial cells (HUVECs) by the compound at a concentration of 0.1 mM; type: functional
Method in brief: (§1)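 Cultured human umbilical vein endothelial cells (normal, uninjured) exposed to compound over 0.1–1.5 mmol L⁻¹; viability by MTT, absorbance at 570 nm. Proliferation rate P(%) = (A − A0)/A0, with A0 the vehicle-treated control wells. The maximum P over the concentrations tested is reported. Mean ± SEM, n=6 wells.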

HUVEC [2] = test: Maximum stimulation of proliferation rate of human umbilical vascular endothelial cells (HUVECs) by the compound at a concentration of 0.6 mM; type: functional; method in brief: as §1
HUVEC [3] = test: Maximum stimulation of proliferation rate of human umbilical vascular endothelial cells (HUVECs) by the compound at a concentration of 1.5 mM; type: functional; method in brief: as §1
HUVEC [4] = test: Maximum stimulation of proliferation rate of human umbilical vascular endothelial cells (HUVECs) by the compound at a concentration of 0.1-1.5 mM; NA is not active; type: functional, cell-based; method in brief: as §1

For `COc1ccc(/C=C/C(=O)OCc2nc(C)c(C)nc2C)cc1`, the Pmax (HUVEC [1]) was 75.45%.

Work on `Cc1nc(C)c(CO)nc1C` yielded a Pmax (HUVEC [2]) of 28.03%.

`Cc1nc(C)c(COC(=O)c2cccnc2)nc1C` gave a Pmax (HUVEC [1]) of 88.57%.

For `CC(=O)Oc1ccccc1C(=O)OCc1nc(C)c(C)nc1C`, the Pmax (HUVEC [1]) was 70.88%.

`Cc1nc(C)c(COC(=O)c2ccccc2Cl)nc1C` was tested, and the Pmax (HUVEC [2]) was 32.1%.

`COc1ccccc1C(=O)OCc1nc(C)c(C)nc1C` gave a Pmax (HUVEC [1]) of 71.95%.

Molecule `Cc1nc(C)c(COC(=O)Cc2ccccc2)nc1C` has a Pmax (HUVEC [1]) of 76.11%.

Work on `Cc1nc(C)c(COC(=O)c2ccccc2I)nc1C` yielded a Pmax (HUVEC [3]) of 61.36%.

With `COc1cc(C(=O)OCc2nc(C)c(C)nc2C)cc(OC)c1OC` the Pmax (HUVEC [1]) was 45.8%.

In the case of `Cc1nc(C)c(COC(=O)c2ccccc2)nc1C`, the Pmax (HUVEC [2]) is reported as 37%.

With `Cc1nc(C)c(COC(=O)C(C)(C)Oc2ccc(Cl)cc2)nc1C` the Pmax (HUVEC [1]) was 87.85%.

`COc1cc(/C=C/C(=O)OCc2nc(C)c(C)nc2C)ccc1O` was tested, and the Pmax (HUVEC [1]) was 83.87%.

In the case of `Cc1nc(C)c(C)nc1C` [LIGUSTRAZINE], the Pmax (HUVEC [2]) is reported as 20.66%.

Work on `COc1ccc(/C=C/C(=O)OCc2nc(C)c(C)nc2C)c(OC)c1` yielded a Pmax (HUVEC [1]) of 70.16%.

Molecule `COc1ccc(C(=O)OCc2nc(C)c(C)nc2C)cc1OC` has a Pmax (HUVEC [1]) of 52.95%.

With `COc1ccc(C(=O)OCc2nc(C)c(C)nc2C)cc1` the Pmax (HUVEC [1]) was 66.04%.

For `Cc1nc(C)c(COC(=O)c2ccc(Br)cc2)nc1C`, the Pmax (HUVEC [4]) was “inactive”.

`Cc1nc(C)c(COC(=O)c2ccco2)nc1C` was tested, and the Pmax (HUVEC [2]) was 69.39%.

In the case of `Cc1nc(C)c(COC(=O)CCc2ccccc2)nc1C`, the Pmax (HUVEC [1]) is reported as 80.54%.

Molecule `Cc1nc(C)c(COC(=O)/C=C/c2ccccc2)nc1C` has a Pmax (HUVEC [2]) of 77.32%.

Work on `Cc1nc(C)c(COC(=O)c2cccc(Cl)c2)nc1C` yielded a Pmax (HUVEC [1]) of 59.32%.

For `Cc1nc(C)c(COC(=O)c2ccc(Br)cc2Br)nc1C`, the Pmax (HUVEC [4]) was “inactive”.

With `Cc1nc(C)c(COC(=O)c2ccc(Cl)cc2)nc1C` the Pmax (HUVEC [1]) was 82.55%.
